A word on the CLint scaled: it is the capacity of the preparation to metabolise the compound, expressed as a volume cleared per time. For orientation: AUC means concentration integrated over time. The half-life is how long it takes for the measured level to halve. As usually defined, the Cmax is the peak of the concentration-time curve. Usually IC50 stands for the concentration that gives 50% inhibition. What is called bioavailability is dose-corrected exposure relative to a reference, in per cent.

Molecules are shown by their SMILES.

Consider 6 compounds from ChEMBL document CHEMBL1136138, “HIV protease inhibitors with picomolar potency against PI-Resistant HIV-1 by extension of the P3 substituent” (Bioorg Med Chem Lett, 2003).

Data set [1] concerns MT4. Put plainly: Compound was tested for their ability to inhibit spread of PI-resistant HIV-1 (strain Q-18C) viral infection in MT-4 human T-lymphoidcell. The conditions noted are these: read-out: CIC95. The class given is functional. An outline of the steps: (§1)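 Spread of infection was measured in MT4 human T-lymphoid cells infected with viral constructs derived from the resistant clinical strains. The value is CIC95, the concentration that inhibits 95% of viral spread. "≤" and "≥" values are the lowest and highest concentrations tested.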

The nature of data set [2]: In vitro intrinsic clearance in human liver microsome. The class given is ADME. The conditions noted are these: liver microsomes. (In general: Liver microsomes are a subcellular fraction often used to study metabolism.)
Data set [3] in a line: (§2) Area under curve was determine after peroral administration at 5 mpk in dog. The class given is ADME, organism-based, Canis lupus familiaris. The conditions noted are these: in vivo, po, 5 mg/kg.
Data set [4] can be described thus: Half life period was determine after peroral administration at 5 mpk in dog. The data set is classed as ADME, organism-based, Canis lupus familiaris. The conditions noted are these: in vivo, po, 5 mg/kg.
A short description of data set [5]: Cmax was determine after peroral administration at 5 mg/kg in dog. Further details: dose 5 mg/kg, route oral. The conditions noted are these: in vivo, po. The class given is ADME, organism-based, Canis lupus familiaris.
The test system of data set [6] is MT4. Put plainly: Compound was tested for their ability to inhibit spread of wild-type NL4-3 viral infection in MT-4 human T-lymphoidcell. The class given is functional. The conditions noted are these: read-out: CIC95. An outline of the steps: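 Viral spread assay in MT4 human T-lymphoid cells infected with a viral construct derived from wild-type NL4-3. The read-out is CIC95, the concentration that blocks 95% of the spread of infection. Values marked ≤ or ≥ are the lowest or highest concentrations tested.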

Data set [7] is described as follows: Plasma clearance after peroral administration at 5 mg/kg in dog. The data set is classed as ADME, organism-based, Canis lupus familiaris. The arrangement: dose 5 mg/kg, route oral. The conditions noted are these: po, read-out: Clp.
Data set [8] addresses T1, Human immunodeficiency virus type 1 protease (Human immunodeficiency virus 1, UniProt Q72874). The experiment in a line: Inhibitory activity against HIV-1 Protease from PI-resistant HIV-1 (strain K-60C).
Data set [9] deals with MT4. Put plainly: Compound was tested for their ability to inhibit spread of PI-resistant HIV-1 (strain K-60C) viral infection in MT-4 human T-lymphoidcell. The class given is functional. The conditions noted are these: read-out: CIC95. The method in brief:
as §1

Data set [10] deals with T1, Human immunodeficiency virus type 1 protease. The experiment in a line: Inhibitory activity against HIV-1 Protease from wild-type NL4-3 virus.
A further data set concerns the target Cytochrome P450 2D6 (Homo sapiens, UniProt P10635). The experiment in a line: In vitro inhibition of human liver microsome Cytochrome P450 2D6. The class given is ADME, microsomes.
Data set [11] has as its system MT4. The experiment in a line: Compound was tested for their ability to inhibit spread of PI-resistant HIV-1 (strain V-60C) viral infection in MT-4 human T-lymphoidcell. The class given is functional. The conditions noted are these: read-out: CIC95. The method in brief: as §1
Another data set addresses Cytochrome P450 2C9 (Homo sapiens, UniProt P11712). The experiment in a line: In vitro inhibition of human liver microsome Cytochrome P450 2C9. The class given is ADME, microsomes.
The target of another data set is Cytochrome P450 3A4 (Homo sapiens, UniProt P08684). Put plainly: In vitro inhibition of human liver microsome Cytochrome P450 3A4.
Chain of Cytochrome P450 3A4 (P08684 whole entry): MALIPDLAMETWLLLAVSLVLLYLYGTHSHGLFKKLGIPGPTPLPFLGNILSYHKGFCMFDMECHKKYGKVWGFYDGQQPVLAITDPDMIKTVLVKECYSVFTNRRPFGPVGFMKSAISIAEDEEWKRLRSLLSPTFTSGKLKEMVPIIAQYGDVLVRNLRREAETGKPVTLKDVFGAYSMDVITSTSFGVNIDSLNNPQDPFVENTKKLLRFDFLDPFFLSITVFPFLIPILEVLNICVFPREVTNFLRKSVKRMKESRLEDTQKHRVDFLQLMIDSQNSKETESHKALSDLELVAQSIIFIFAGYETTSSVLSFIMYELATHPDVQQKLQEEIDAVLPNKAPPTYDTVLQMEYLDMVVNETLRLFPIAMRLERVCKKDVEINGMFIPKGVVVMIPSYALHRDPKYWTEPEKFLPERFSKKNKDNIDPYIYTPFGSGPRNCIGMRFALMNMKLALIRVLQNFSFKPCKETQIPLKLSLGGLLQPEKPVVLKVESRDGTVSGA
The target of data set [12] is T1, Human immunodeficiency virus type 1 protease. Put plainly: Inhibitory activity against HIV-1 Protease from PI-resistant HIV-1 (strain Q-18C).
Data set [13] is described as follows: Oral bioavailability in dog (dose 5 mg/kg). The data set is classed as ADME, organism-based, Canis lupus familiaris. The conditions noted are these: in vivo.
In data set [14] the target is T1, Human immunodeficiency virus type 1 protease. Put plainly: Inhibitory activity against HIV-1 Protease from PI-resistant HIV-1 (strain V-18C).
Data set [15] is described as follows: Half life period was determine after peroral administration at 10 mpk in dog. The data set is classed as ADME, organism-based, Canis lupus familiaris. The conditions noted are these: in vivo, po, 10 mg/kg.
Data set [16] relates to Canis familiaris. The experiment in a line: (§3) Plasma clearance after peroral administration at 10 mpk in dog. The conditions noted are these: in vivo, po, 10 mg/kg. The data set is classed as ADME, organism-based, Canis lupus familiaris.
Data set [17] deals with Canis familiaris. Put plainly: (§4) Area under curve was determine after peroral administration at 10 mpk in dog. The data set is classed as ADME, organism-based, Canis lupus familiaris. The conditions noted are these: in vivo, po, 10 mg/kg.
Data set [18] in a line: Oral bioavailability in dog (dose 10 mg/kg). The class given is ADME, organism-based, Canis lupus familiaris. The conditions noted are these: in vivo.
Data set [19] is described as follows: Cmax was determine after peroral administration at 10 mpk in dog. The class given is ADME, organism-based, Canis lupus familiaris. The arrangement: dose 10 mpk, route oral. The conditions noted are these: in vivo, po, 10 mg/kg.
Data set [20] is described as follows: Area under curve was determine after peroral administration at 10 mpk in Rhesus. The class given is ADME. The conditions noted are these: cercopithecidae, in vivo, po, 10 mg/kg.
Data set [21] relates to Canis familiaris. The data set is described as §2. The class given is ADME, organism-based, Canis lupus familiaris. The conditions noted are these: in vivo, po, 5 mg/kg.
Data set [22] is described as follows: Oral bioavailability after peroral administration at 5 mpk in Dog. The data set is classed as ADME, organism-based, Canis lupus familiaris. The conditions noted are these: in vivo, 5 mg/kg.
Data set [23] in a line: Cmax was determine after peroral administration at 10 mpk in Rhesus. The data set is classed as ADME, organism-based. The arrangement: dose 10 mpk, route oral. The conditions noted are these: cercopithecidae, in vivo, po, 10 mg/kg.
The test system of data set [24] is Canis familiaris. Put plainly: Plasma clearance after peroral administration at 5 mpk in dog. The class given is ADME, organism-based, Canis lupus familiaris. The conditions noted are these: in vivo, po, 5 mg/kg.
A short description of data set [25]: Half life period was determine after peroral administration at 10 mpk in Rhesus. The data set is classed as ADME, organism-based. The conditions noted are these: cercopithecidae, in vivo, po, 10 mg/kg.
The nature of data set [26]: Plasma clearance after peroral administration at 10 mpk in Rhesus. The class given is ADME, organism-based. The conditions noted are these: cercopithecidae, po, 10 mg/kg, read-out: Clp.
Data set [27] is described as follows: Cmax was determine after peroral administration at 5 mpk in dog. The data set is classed as ADME, organism-based, Canis lupus familiaris. Further details: dose 5 mpk, route oral. The conditions noted are these: in vivo, po, 5 mg/kg.
Data set [28] in a line: Oral bioavailability in Rhesus monkey (dose 10 mg/kg p.o.). The data set is classed as ADME, organism-based, Macaca mulatta. The conditions noted are these: in vivo.
Data set [29] concerns MT4. The experiment in a line: Compound was testedm for their ability to inhibit spread of PI-resistant HIV-1 (strain V-60C) viral infection in MT-4 human T-lymphoidcell. The conditions noted are these: read-out: CIC95. The data set is classed as functional. An outline of the steps: as §1
The nature of data set [30]: as §3. The data set is classed as ADME, organism-based, Canis lupus familiaris. The conditions noted are these: plasma, po, 10 mg/kg, read-out: Clp.
Data set [31] can be described thus: as §4. The class given is ADME, organism-based, Canis lupus familiaris. The conditions noted are these: in vivo, po, 10 mg/kg.

Chain of Cytochrome P450 2C9 (P11712 whole entry): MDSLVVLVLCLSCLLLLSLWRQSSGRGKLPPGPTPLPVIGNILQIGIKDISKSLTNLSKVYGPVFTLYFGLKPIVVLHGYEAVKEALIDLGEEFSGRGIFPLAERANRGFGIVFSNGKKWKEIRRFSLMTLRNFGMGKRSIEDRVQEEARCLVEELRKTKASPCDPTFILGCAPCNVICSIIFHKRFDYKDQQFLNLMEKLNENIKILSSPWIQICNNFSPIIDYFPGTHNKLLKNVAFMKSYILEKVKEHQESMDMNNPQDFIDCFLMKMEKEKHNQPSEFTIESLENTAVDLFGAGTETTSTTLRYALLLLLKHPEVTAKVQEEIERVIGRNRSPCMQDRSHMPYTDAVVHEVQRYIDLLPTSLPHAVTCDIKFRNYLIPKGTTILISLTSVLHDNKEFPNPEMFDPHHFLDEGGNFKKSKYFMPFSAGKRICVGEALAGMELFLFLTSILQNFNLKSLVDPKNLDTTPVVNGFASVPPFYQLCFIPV
Chain of Cytochrome P450 2D6 (P10635 whole entry): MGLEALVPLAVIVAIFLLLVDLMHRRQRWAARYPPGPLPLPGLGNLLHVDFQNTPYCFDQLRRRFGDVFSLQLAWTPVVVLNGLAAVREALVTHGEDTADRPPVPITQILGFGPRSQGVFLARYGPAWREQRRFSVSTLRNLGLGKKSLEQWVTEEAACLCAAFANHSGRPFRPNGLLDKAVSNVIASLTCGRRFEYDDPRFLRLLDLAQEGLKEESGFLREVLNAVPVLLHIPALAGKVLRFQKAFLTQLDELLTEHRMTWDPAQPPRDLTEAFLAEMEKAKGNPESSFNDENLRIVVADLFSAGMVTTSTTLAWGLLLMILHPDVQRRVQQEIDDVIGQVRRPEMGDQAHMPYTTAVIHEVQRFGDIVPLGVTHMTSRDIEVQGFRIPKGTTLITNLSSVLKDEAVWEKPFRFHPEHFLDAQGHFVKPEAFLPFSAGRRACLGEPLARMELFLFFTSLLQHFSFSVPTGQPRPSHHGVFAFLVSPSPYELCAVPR

Turning to `O=C(N[C@H]1c2ccccc2OC[C@H]1O)[C@H](Cc1ccccc1)C[C@H](O)CN1CCN(Cc2ccc(-c3ccncc3)o2)C[C@H]1C(=O)NCC(F)(F)F`, the IC95 was 31 nM in the data set on MT4 [1], at most 8 nM in the data set on MT4 [6], 15 nM in the data set on MT4 [9] and 31 nM in the data set on MT4 [11]. The same compound returned a CLint scaled in data set [2] of 133 mL/min/kg. The AUC in data set [3] worked out at 2.6 µM·h. Further, the half-life in data set [4] came out at 60 min. Besides, in data set [5], the Cmax was determined as 5.3 µM. Moreover, in [7], the CL/F was 24.5 mL/min/kg. In addition, the half-inhibitory concentration (IC50) is 0.6 nM in data set [8]; 0.08 nM in data set [10]; 530 nM on Cytochrome P450 2D6; 5500 nM at Cytochrome P450 2C9; 320 nM against Cytochrome P450 3A4; 0.8 nM in data set [12]. Besides, in data set [14], the IC50 stood at 1.3 nM. This compound came in with a bioavailability in data set [13] of 55%.
For the compound `O=C(N[C@H]1c2ccccc2OC[C@H]1O)[C@H](Cc1ccccc1)C[C@H](O)CN1CCN(Cc2ccc(-c3ccccn3)o2)C[C@H]1C(=O)NCC(F)(F)F`, the IC95 in the data set with MT4 [1] is 15 nM; in the data set with MT4 [6], at most 8 nM; in the data set on MT4 [9], 31 nM; in the data set on MT4 [11] it was 15 nM. The intrinsic metabolic clearance (CLint scaled) in data set [2] was found to be 655 mL/min/kg. For the same compound, the half-life in data set [15] was 50 min. The concentration for half-maximal inhibition (IC50) was 0.5 nM in data set [8]; 29600 nM at Cytochrome P450 2D6; over 30000 nM on Cytochrome P450 2C9; 5200 nM on Cytochrome P450 3A4; 0.4 nM in data set [12]; 0.7 nM in data set [14]. Also, the Clp in the data set with Canis familiaris [16] was 33.5 mL/min/kg. This compound registered an area under the curve (AUC) in the data set on Canis familiaris [17] of 0.4 µM·h. The compound further gave a bioavailability in [18] of 4%. In [19], this compound yielded a peak concentration (Cmax) of 0.9 µM.
As for `CC(C)(c1ccc(-c2ccncc2)o1)N1CCN(C[C@@H](O)C[C@@H](Cc2ccccc2)C(=O)N[C@H]2c3ccccc3OC[C@H]2O)[C@H](C(=O)NCC(F)(F)F)C1`, the AUC worked out at 9.9 µM·h in [20] and 11.3 µM·h in the data set on Canis familiaris [21]. The CLint scaled in [2] was 19 mL/min/kg. Also, the bioavailability in data set [22] came to 100%; in data set [28] it was 90%. Moreover, the half-life in [4] stood at 70 min; in data set [25], 91 min. For the same compound, the Cmax stood at 4.4 µM in data set [23] and 7.3 µM in data set [27]. In addition, the Clp in the data set with Canis familiaris [24] is 22.5 mL/min/kg. Further, the IC95 in the data set with MT4 [6] was at most 8 nM; in the data set on MT4 [11] it was 12 nM. Besides, the half-maximal inhibitory concentration (IC50) turned out to be 0.3 nM in data set [8]; 0.05 nM in [10]; 360 nM at Cytochrome P450 2D6; 410 nM on Cytochrome P450 2C9; 10 nM against Cytochrome P450 3A4; 0.1 nM in data set [12]. The same compound registered a concentration for half-maximal inhibition (IC50) in [14] of 1.2 nM. The CL/F in data set [26] stood at 20.4 mL/min/kg.
`O=C(N[C@H]1c2ccccc2OC[C@H]1O)[C@H](Cc1ccccc1)C[C@H](O)CN1CCN(Cc2ccc(-c3cccnc3)o2)C[C@H]1C(=O)NCC(F)(F)F` yielded an intrinsic metabolic clearance (CLint scaled) in data set [2] of 233 mL/min/kg. This compound also came in with an exposure (AUC) with Canis familiaris [21] of 0.1 µM·h. In data set [4], this compound came in with a half-life of 41 min. This compound also came in with a Cmax in data set [5] of 0.2 µM. In addition, the IC95 in the data set with MT4 [29] is 15 nM; in the data set with MT4 [6], at most 8 nM; in the data set with MT4 [9] it was 15 nM. Also, in the data set on Canis familiaris [24], the Clp was 25.2 mL/min/kg. In addition, the 50% inhibitory concentration (IC50) in [8] is 0.3 nM; in data set [10] it was 0.03 nM; against Cytochrome P450 2D6, 6400 nM; against Cytochrome P450 2C9 it was over 30000 nM; against Cytochrome P450 3A4, 440 nM; in [14], 0.7 nM. Besides, in data set [13], the bioavailability is 2%.
Consider `CC(C)(C)NC(=O)[C@@H]1CN(Cc2cccnc2)CCN1C[C@@H](O)C[C@@H](Cc1ccccc1)C(=O)N[C@H]1c2ccccc2C[C@H]1O.O`, for which the IC95 is over 1000 nM in the data set with MT4 [1], 50 nM with MT4 [6], over 1000 nM with MT4 [9] and over 1000 nM in the data set on MT4 [11]. The same compound returned a half-life in data set [15] of 28 min. The CL/F in [30] amounted to 16 mL/min/kg. In [31], this compound registered an area under the curve (AUC) of 12.5 µM·h. In [18], this compound came in with a bioavailability of 72%.
With `CC(C)(c1cc2cnccc2o1)N1CCN(C[C@@H](O)C[C@@H](Cc2ccccc2)C(=O)N[C@H]2c3ccccc3OC[C@H]2O)[C@H](C(=O)NCC(F)(F)F)C1`, the IC95 in the data set with MT4 [1] is 62 nM; in the data set on MT4 [6], at most 8 nM; in the data set on MT4 [9], 250 nM; with MT4 [11] it was 62 nM. Further, the 50% inhibitory concentration (IC50) came to 5.8 nM in data set [8], 1.6 nM in [12] and 5.2 nM in [14].
